Key:
[1] = target: T1, Adenosine receptor A3 (Homo sapiens, UniProt P0DMS8); experiment: Displacement of [3H]PSB-11 from recombinant human adenosine A3 receptor expressed in CHO cell membranes after 180 mins by liquid scintillation counting method
T1 sequence (P0DMS8 whole entry): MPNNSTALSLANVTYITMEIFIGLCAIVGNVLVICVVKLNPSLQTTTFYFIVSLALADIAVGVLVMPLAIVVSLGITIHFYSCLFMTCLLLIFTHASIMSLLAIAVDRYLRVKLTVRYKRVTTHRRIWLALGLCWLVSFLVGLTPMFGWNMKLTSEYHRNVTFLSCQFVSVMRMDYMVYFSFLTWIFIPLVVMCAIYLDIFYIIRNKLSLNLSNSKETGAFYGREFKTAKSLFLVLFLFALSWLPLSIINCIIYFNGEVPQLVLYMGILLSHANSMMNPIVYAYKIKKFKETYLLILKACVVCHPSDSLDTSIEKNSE
How it was run: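 Human A3AR CHO cell membranes were pre-incubated 10–15 min with adenosine deaminase (0.12 IU/mL), then incubated with [3H]PSB-11 (1 nM) at rt, with 2.5% DMSO final. Nonspecific binding was defined with 100 µM R-PIA. Incubation ended by GF/B filtration with ice-cold 50 mM Tris-HCl (pH 7.4) rinses. Test compounds were run at 6–7 concentrations over 3 log units, in ≥3 independent experiments in duplicate.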

[2] = target: T2, Adenosine receptor A2b (Homo sapiens, UniProt P29275); experiment: Displacement of PSB-12105 from recombinant human adenosine A2B receptor expressed in CHO cell membranes preincubated for 30 mins followed by PSB-12105 addition measured after 20 mins by flow cytometric method; format: cell-based
T2 sequence (P29275 whole entry): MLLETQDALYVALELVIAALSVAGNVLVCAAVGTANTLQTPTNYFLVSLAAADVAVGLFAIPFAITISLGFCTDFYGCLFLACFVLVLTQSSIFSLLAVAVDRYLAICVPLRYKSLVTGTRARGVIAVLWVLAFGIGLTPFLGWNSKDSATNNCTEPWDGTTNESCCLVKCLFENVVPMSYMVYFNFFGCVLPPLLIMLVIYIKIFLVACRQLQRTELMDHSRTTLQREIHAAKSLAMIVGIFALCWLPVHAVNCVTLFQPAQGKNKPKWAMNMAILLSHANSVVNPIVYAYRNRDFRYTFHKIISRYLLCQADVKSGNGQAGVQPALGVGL
How it was run: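 Live CHO-hA2B cells were pre-treated with ADA (2 U/mL, 2 h, 37°C), detached with 5 mM EDTA, and resuspended in HBSS with 2 U/mL ADA at 2.5×10^5 cells/well in 96-well format. Antagonists pre-incubated 30 min at 37°C, then fluorescent ligand (100 nM) added for 20 min at 37°C. 3-5 independent experiments in duplicate.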

[3] = target: T2, Adenosine receptor A2b; experiment: biochemical
[4] = target: T2, Adenosine receptor A2b; experiment: Antagonist activity at recombinant human adenosine A2B receptor expressed in CHO cell membranes assessed as inhibition of NECA-induced cAMP accumulation preincubated for 1 hr followed by NECA induction measured after 5 mins in presence of [3H]cAMP and bovine cAMP-binding protein by liquid scintillation counting method; format: functional
How it was run: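 CHO cells stably expressing human A2BAR, pre-incubated with antagonist dilutions for 1 h at 37°C, then stimulated with NECA (10 µM final) for 5 min at 37°C. Reaction stopped with hot (90 °C) lysis solution (4 mM EDTA, 0.01 % Triton X100). cAMP quantified by radioactive competition with [³H]cAMP and bovine adrenal cAMP-binding protein. Response expressed as % of NECA response without antagonist. Means ± SEM, three independent experiments in duplicate.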

Ki [1]: > 10000 nM | IC50 [2]: 0.739 nM | IC50 [3]: 0.534 nM | IC50 [4]: 18.3 nM
Structure (SMILES): CCCn1c(=O)[nH]c2nc(-c3ccc(S(=O)(=O)N4CCN(c5ccc(Cl)cc5)CC4)cc3)[nH]c2c1=O

Reference: ChEMBL document CHEMBL4184319, “Fluorescent-Labeled Selective Adenosine A2B Receptor Antagonist Enables Competition Binding Assay by Flow Cytometry” (J Med Chem, 2018)
